The full list was thinned out, with hits kept by preference.
UPR CHOP act = activators of apoptotic CHOP UPR arm, primary screen, cell-based, CHO-CHOP luciferase reporter, luminescence, uHTS | activation, % at 10 µM | UPR activation; percent of tunicamycin response over DMSO baseline | 330,000 compounds, 0.34% hits;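 active = at 10 µM dose, activation of 40% or more, normalized to positive control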;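 also: 100% = tunicamycin at 10 µg/mL and 0% = DMSO alone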
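Test system: CHO CHOP reporter cells. Input: 500 CHO-CHOP cells per well. Medium: F12 with 10% FBS. Technique: luciferase luminescence. Measure: percent activation relative to tunicamycin control. Dosing: 10 µM compound, 0.5% DMSO. Timing: 16-18 h cell attachment, then 6 h compound exposure, 37 °C.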
Jurkat NFkB inh = inhibitors of induced NF-kB luciferase reporter, primary screen, TCR NF-kB activation inhibitor project, cell-based, luminescence, uHTS | Jurkat, PMA/ionomycin-induced NF-kB luciferase reporter | inhibition, % at 4 µM | 330,000 compounds, 0.53% hits | AID 435003, 2010; in the data active = inhibition above about 50%
697 NFkB inh = inhibitors of PMA/ionomycin-induced NF-kB reporter, 697 cells, primary screen, B-cell NF-kB inhibitor project, cell-based, luminescence, uHTS. 697 B-cell NF-kB luciferase reporter, 16 h. inhibition, % at 4 µM. 330,000 compounds, 0.33% hits; in the data active = inhibition above about 35%
CHOP inhibitor = inhibitors of CHOP promoter induction, primary screen, cell-based, unfolded protein response, luciferase reporter | CHO-K1 CHOP-promoter luciferase, tunicamycin-induced, 15-18 h | inhibition, % at 10 µM | 220,000 compounds, 3.8% hits | AID 2732, 2010;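 active = compounds that reduced the stress-induced luciferase reporter signal by more than about 70% of percent inhibition, limit read from the data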;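 also: 0% = tunicamycin plus vehicle and 100% = wells without tunicamycin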
UPR XBP1 act = activators of adaptive XBP1 UPR arm, primary screen, cell-based, CHO-XBP1 luciferase reporter, luminescence, uHTS; IRE1-XBP1 UPR activation; percent of tunicamycin response, DMSO as zero; activation, % at 20 µM; 330,000 compounds, 0.33% hits; AID 463104, 2010;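 active = versus positive control, 20 µM dose yields 30% or more activation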;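 also: 100% = tunicamycin at 10 µg/mL and 0% = DMSO only wells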
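Material: CHO cell line with stable XBP1 luciferase reporter; schedule: 16-18 h cell attachment at 37 °C, then 6 h compound exposure; signal: glow luminescence from Steady-Glo reagent; medium: serum-containing F12 medium, 10% FBS; benchmarks: tunicamycin 10 µg/mL and vehicle-only wells; read-out: percent activation relative to tunicamycin reference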
UPR XBP1 confirm = IRE1-XBP1 UPR arm activators, confirmation, cell-based, CHO-XBP1 luciferase reporter, luminescence, single concentration; shares compounds with UPR XBP1 act; activation, % at 20 µM; 1,000 compounds, 63% hits;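 active = reporter signal at least 30% of the positive control's activation in two or more of four replicate wells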;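 also: plate controls were DMSO negative control for no effect and tunicamycin 10 µg/mL positive control for full effect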
Active calls of the source: *.

O=C(Nc1ccccc1)Nc1nc(-c2ccccc2)cs1 was read as UPR CHOP act 4, Jurkat NFkB inh -81, 697 NFkB inh -90, CHOP inhibitor -6 and UPR XBP1 act 6.
CC[C@]12c3[nH]c4cc(CCC(=O)N(C)C)ccc4c3CCN1C(=O)[C@@H](CC(=O)NCc1ccco1)C[C@@H]2C(=O)N1CCN(C(=O)C2CC2)CC1 was read as UPR CHOP act 3, 697 NFkB inh 12 and UPR XBP1 act 2.
CCOC(=O)C1=C(C)N=C2c3ccccc3C(=O)C2C1c1ccc(C)cc1 (centres undefined) was read as UPR CHOP act 2, Jurkat NFkB inh -1, 697 NFkB inh 34, CHOP inhibitor 74*, UPR XBP1 act 32* and UPR XBP1 confirm 28*.
CCOC(=S)SCc1cn2cccc(C)c2n1 was read as UPR CHOP act -1, Jurkat NFkB inh -6, 697 NFkB inh -11, CHOP inhibitor -23 and UPR XBP1 act 1.
`Cc1ccc(NC(=O)CSc2ccccc2NC(=O)c2cccc(Cl)c2)cc1Cl` gave UPR CHOP act 7, Jurkat NFkB inh 2, 697 NFkB inh -6, CHOP inhibitor 57, UPR XBP1 act 36* and UPR XBP1 confirm 18.
CC1=CC(C)(C)N2C(=O)C(=O)c3cc(OC(=O)c4ccco4)cc1c32 was read as UPR CHOP act 1, Jurkat NFkB inh 46, 697 NFkB inh 11, CHOP inhibitor -2, UPR XBP1 act 41* and UPR XBP1 confirm 57*.
CCOC(=O)/C=c1\s/c(=C\c2ccc(C(=O)OC)cc2)c(=O)n1CC(=O)Nc1ccccc1 was read as UPR CHOP act 27, Jurkat NFkB inh 6, 697 NFkB inh 11, CHOP inhibitor -8, UPR XBP1 act 92* and UPR XBP1 confirm 1.
`COc1cc([N+](=O)[O-])ccc1NC(=S)NNC(=O)c1ccc2c(c1)OCO2` gave UPR CHOP act -1, Jurkat NFkB inh -3, 697 NFkB inh -17, UPR XBP1 act 30* and UPR XBP1 confirm 0.
`CC(C)(C)S(=O)(=O)c1cnc(-c2ccc(Cl)cc2)nc1N` gave UPR CHOP act 7, Jurkat NFkB inh -50, 697 NFkB inh -87, CHOP inhibitor -5 and UPR XBP1 act 2.
For Cc1c(CCO)c(=O)n2c([nH]c3ccccc32)c1C#N the results were UPR CHOP act -2, Jurkat NFkB inh 11, 697 NFkB inh 8 and UPR XBP1 act -5.
`N#Cc1c(-c2ccc3c(c2)OCO3)ccn2nc(-c3cccc(C(F)(F)F)c3)nc12` gave UPR CHOP act 14, Jurkat NFkB inh -33, 697 NFkB inh -11, CHOP inhibitor 51, UPR XBP1 act 53* and UPR XBP1 confirm 50*.
CC(=O)NC(c1ccco1)c1ccc2cccnc2c1O (centres undefined) was read as UPR CHOP act -3, Jurkat NFkB inh 21, 697 NFkB inh -4, UPR XBP1 act 32* and UPR XBP1 confirm -1.
For O=C(Oc1ccc2c(c1)OCO2)c1cc2c(s1)CCC2 the results were UPR CHOP act 35, Jurkat NFkB inh 37, 697 NFkB inh -19, UPR XBP1 act 37* and UPR XBP1 confirm 9.
CCN(CCCNC(=O)c1nn(C)c2c1CS(=O)(=O)c1ccccc1-2)Cc1ccccc1 was read as UPR CHOP act 0, Jurkat NFkB inh 2, 697 NFkB inh -19 and UPR XBP1 act -4.
Screening Cc1cccc2cc(C(c3nnnn3Cc3ccccc3)N3CCCc4ccccc43)c(=O)[nH]c12 (centres undefined) returned UPR CHOP act 11, Jurkat NFkB inh -4, 697 NFkB inh -1, CHOP inhibitor 77*, UPR XBP1 act 76* and UPR XBP1 confirm 28*.
Screening CC1=C(CC[C@@H](C)CO)OC2CC3C4CCC5CC(O)CCC5(C)C4CC(=O)C3(C)C12 (some centres undefined) returned UPR CHOP act 2, Jurkat NFkB inh -10, 697 NFkB inh 2 and UPR XBP1 act -3.
CCCCn1c(=O)[nH]c(=O)c2c1nc(-c1ccc(-c3ccccc3)cc1)n2C was read as UPR CHOP act 6, Jurkat NFkB inh 4, 697 NFkB inh 4 and UPR XBP1 act 22.
For Cc1ccc(C(=O)N(CCc2ccccc2)Cc2ccccc2)cc1S(=O)(=O)N1CCCCC1 the results were UPR CHOP act 0, Jurkat NFkB inh 15, 697 NFkB inh -20 and UPR XBP1 act -1.
Screening CCC(Sc1nnc2c3ccccc3n(CC)c2n1)C(=O)Nc1sc2c(c1C#N)CCCC2 (centres undefined) returned UPR CHOP act 12, Jurkat NFkB inh -19, 697 NFkB inh -20, CHOP inhibitor 9, UPR XBP1 act 163* and UPR XBP1 confirm 157*.
For CN1Cc2c(N3CCOCC3)nc3sc(C(=O)c4ccc(Br)cc4)c(N)c3c2CC1(C)C the results were UPR CHOP act 8, Jurkat NFkB inh 28, 697 NFkB inh 19, CHOP inhibitor -10, UPR XBP1 act 38* and UPR XBP1 confirm 63*.
For CCNc1nc(CC)nc2c1oc1ccccc12 the results were UPR CHOP act 2, Jurkat NFkB inh -19, 697 NFkB inh -33, CHOP inhibitor 12 and UPR XBP1 act 2.
For COc1cccc(NC(=O)N2CCCC2C(=O)NCc2ccc(Cl)cc2)c1 (centres undefined) the results were UPR CHOP act 2, Jurkat NFkB inh -15, 697 NFkB inh -21 and UPR XBP1 act -4.
Screening CCOC(=O)c1ccccc1NC(=O)COC(=O)CSC(C)C(=O)Nc1cc(C)on1 (centres undefined) returned UPR CHOP act 0, Jurkat NFkB inh 6, 697 NFkB inh 2 and UPR XBP1 act 5.
Screening COc1cccc(-c2sc3ccccc3c2-c2ccc(OCCN(C)C)cc2)c1 returned UPR CHOP act 3, Jurkat NFkB inh -2, 697 NFkB inh 15, UPR XBP1 act 37* and UPR XBP1 confirm 54*.
Screening S=C(NCCN(C1CCCCC1)C1CCCC1)Nc1cccc(Cl)c1 returned UPR CHOP act 2, Jurkat NFkB inh 25, 697 NFkB inh 4 and UPR XBP1 act 0.
Cc1[nH]c2ccccc2c1/C=N/NC(=O)c1cccs1 was read as UPR CHOP act 1, Jurkat NFkB inh -30, 697 NFkB inh 28, CHOP inhibitor 42 and UPR XBP1 act 4.
